In assay [1] the target is Receptor-type tyrosine-protein kinase FLT3 (Homo sapiens) (UniProt P36888). Description: Inhibition of FLT3 assessed as enzyme activity at 10 uM relative to control. More on the design: scale not given: the % may be the effect or the level left. A digest of the protocol:
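Single-point test at 10 μM in a 96-kinase screening panel. Reported as % of a DMSO negative control, where a lower value means stronger inhibition.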

The target in assay [2] is MAP kinase-interacting serine/threonine-protein kinase 1 (Homo sapiens, UniProt Q9BUB5). Briefly: Inhibition of MNK1.

For orientation: IC50 means the concentration that inhibits the measured activity by half.

Chain of MAP kinase-interacting serine/threonine-protein kinase 1 (Q9BUB5 whole entry): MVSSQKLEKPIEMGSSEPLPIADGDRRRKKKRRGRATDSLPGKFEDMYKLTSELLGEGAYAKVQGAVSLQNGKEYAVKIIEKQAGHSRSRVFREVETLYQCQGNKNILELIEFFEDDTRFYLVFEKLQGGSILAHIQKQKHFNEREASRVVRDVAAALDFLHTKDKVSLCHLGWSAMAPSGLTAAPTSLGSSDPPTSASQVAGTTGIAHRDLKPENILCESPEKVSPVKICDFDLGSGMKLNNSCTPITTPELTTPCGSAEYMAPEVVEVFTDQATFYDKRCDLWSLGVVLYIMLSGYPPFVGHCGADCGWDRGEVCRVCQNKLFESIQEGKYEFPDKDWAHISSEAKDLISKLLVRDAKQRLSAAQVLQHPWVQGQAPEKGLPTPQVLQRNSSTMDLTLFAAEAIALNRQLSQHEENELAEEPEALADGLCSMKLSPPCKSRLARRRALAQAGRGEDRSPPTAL
Chain of Receptor-type tyrosine-protein kinase FLT3 (Homo sapiens) (P36888 whole entry): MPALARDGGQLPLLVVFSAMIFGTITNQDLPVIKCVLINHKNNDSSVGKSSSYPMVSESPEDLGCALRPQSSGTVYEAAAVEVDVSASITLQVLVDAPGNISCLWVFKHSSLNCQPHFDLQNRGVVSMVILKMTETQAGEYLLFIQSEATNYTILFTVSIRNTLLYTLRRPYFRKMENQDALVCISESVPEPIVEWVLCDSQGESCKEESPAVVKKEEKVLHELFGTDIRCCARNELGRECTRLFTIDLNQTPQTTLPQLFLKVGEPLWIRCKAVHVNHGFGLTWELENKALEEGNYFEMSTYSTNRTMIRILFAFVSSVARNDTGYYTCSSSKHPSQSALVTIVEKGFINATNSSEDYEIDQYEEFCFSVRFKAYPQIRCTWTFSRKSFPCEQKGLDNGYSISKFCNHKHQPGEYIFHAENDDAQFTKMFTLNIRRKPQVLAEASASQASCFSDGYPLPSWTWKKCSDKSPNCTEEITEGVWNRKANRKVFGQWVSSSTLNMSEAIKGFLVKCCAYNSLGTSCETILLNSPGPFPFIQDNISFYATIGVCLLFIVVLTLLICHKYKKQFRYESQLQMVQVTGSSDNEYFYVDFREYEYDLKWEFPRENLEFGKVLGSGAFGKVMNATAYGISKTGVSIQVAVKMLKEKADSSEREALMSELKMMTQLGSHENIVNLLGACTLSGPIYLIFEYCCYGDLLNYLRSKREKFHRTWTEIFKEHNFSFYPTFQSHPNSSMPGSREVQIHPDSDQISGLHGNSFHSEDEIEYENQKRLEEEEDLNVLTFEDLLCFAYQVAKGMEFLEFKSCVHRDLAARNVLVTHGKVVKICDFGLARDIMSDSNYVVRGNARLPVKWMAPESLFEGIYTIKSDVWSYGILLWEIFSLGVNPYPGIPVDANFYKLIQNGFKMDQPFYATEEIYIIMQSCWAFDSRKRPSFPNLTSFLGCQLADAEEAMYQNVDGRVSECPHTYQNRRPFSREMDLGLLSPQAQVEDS

Regarding `C[C@H]1C/C=C/[C@@H](O)[C@@H](O)CC/C=C/c2cc(O)cc(O)c2C(=O)O1` [AIGIALOMYCIN D], the Activity in assay [1] was 7.1%. In assay [2], this compound displayed an IC50 of 40 µM.

The values are drawn from ChEMBL document CHEMBL2010797, “Exploring aigialomycin d and its analogues as protein kinase inhibitors for cancer targets” (ACS Med Chem Lett, 2011).
